# Experimental data of several laboratories.
# Protocols differ between the studies behind these lines.
# Target: Serine/threonine-protein kinase ICK (CILK1, Homo sapiens, UniProt Q9UPZ9)
# Sequence (Q9UPZ9 1-632, as in one of the studies): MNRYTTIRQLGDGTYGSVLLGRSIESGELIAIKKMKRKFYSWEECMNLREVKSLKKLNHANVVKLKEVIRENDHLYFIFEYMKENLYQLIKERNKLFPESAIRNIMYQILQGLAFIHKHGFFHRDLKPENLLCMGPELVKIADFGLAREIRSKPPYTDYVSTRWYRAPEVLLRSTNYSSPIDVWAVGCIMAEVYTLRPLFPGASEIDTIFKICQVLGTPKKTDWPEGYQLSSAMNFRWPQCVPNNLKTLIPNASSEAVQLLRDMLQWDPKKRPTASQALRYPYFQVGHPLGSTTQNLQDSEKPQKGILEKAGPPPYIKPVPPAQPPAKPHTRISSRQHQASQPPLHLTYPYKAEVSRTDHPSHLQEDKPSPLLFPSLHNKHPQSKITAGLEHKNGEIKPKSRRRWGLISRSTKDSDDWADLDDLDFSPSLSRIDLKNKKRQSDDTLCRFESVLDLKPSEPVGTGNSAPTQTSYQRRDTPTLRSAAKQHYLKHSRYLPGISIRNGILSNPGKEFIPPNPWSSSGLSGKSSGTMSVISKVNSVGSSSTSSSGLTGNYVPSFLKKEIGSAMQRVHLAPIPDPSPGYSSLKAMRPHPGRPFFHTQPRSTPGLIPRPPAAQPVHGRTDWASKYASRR
Structure (SMILES),effect on,method,concentration,remaining binding
C[C@H]1CCN(c2nccc(-c3cnn4ncccc34)n2)C1,binding,,1 µM,64%
CN([C@@H]1CCc2c(CC(=O)O)c3ccccc3n2C1)S(=O)(=O)c1ccc(F)cc1,cell-free assay,competition with immobilised ligand,1 µM,100%
O=C(NCCCN1CCOCC1)c1ccc(Nc2nccc(-c3cc4ccccc4s3)n2)cc1,binding,competition with immobilised ligand,1 µM,64%
c1cncc(-c2cccc(Nc3nccc(NC4CCCCC4)n3)c2)c1,binding,competition with immobilised ligand,10 µM,50%
CCOCCn1cc(C(=O)Nc2ccc(-n3nc(-c4cccnc4)cc3C(F)(F)F)cn2)ccc1=O,cell-free assay,competition with immobilised ligand,1 µM,99%
CN(C)c1nccc(-c2cnc3ncccn23)n1,binding,,1 µM,81%
C[C@@]1(Cc2ccc(C#N)cc2)C(=O)N(c2cc(Cl)cc(Cl)c2)c2ncc(C(=O)NC3(c4nc(C5CCC5)no4)CC3)n21,cell-free assay,competition with immobilised ligand,1 µM,100%
FC(F)(F)Oc1cccc(-c2cnc3ccc(-c4ccncc4)nn23)c1,cell-free assay,competition with immobilised ligand,5 µM,4.5%
COc1ncc2cc3ccccc3nc2c1C#N,binding,competition with immobilised ligand,5 µM,90%
CNC(=O)Nc1ccc2c(c1)[C@@]1(CC2)OC(=O)N(CC(=O)N(Cc2ccc(F)cc2)[C@@H](C)C(F)(F)F)C1=O,binding,competition with immobilised ligand,1 µM,67%
O=C(NCC1CCOCC1)c1n[nH]cc1NC(=O)c1c(F)cccc1F,binding,competition with immobilised ligand,1 µM,5.7%
N[C@H]1CCN(c2nccc(-c3cnn4ncccc34)n2)C1,binding,,1 µM,100%
CS(=O)(=O)NCC[C@H](NC(=O)c1cncc2c1cnn2-c1ccc(F)cc1)c1ccnc(S(C)(=O)=O)c1,binding,competition with immobilised ligand,1 µM,100%
c1cnn2ncc(-c3ccnc(N4CCC45COC5)n3)c2c1,binding,,1 µM,69%
O=C(c1ccc(Nc2nccc(-c3cc4ccccc4s3)n2)cc1)N1CCC(N2CCCC2)CC1,binding,competition with immobilised ligand,1 µM,74%
COc1ccnn2ncc(-c3ccnc(N(C)C)n3)c12,binding,,1 µM,74%
O=C(c1ccc(Nc2ncc(Cl)c(-c3ccc(Cl)s3)n2)cc1)N1CCC(N2CCCC2)CC1,binding,competition with immobilised ligand,1 µM,32%
CNC(=O)[C@@H]1CC[C@@H](n2c(-c3ccc4cnccc4c3)nc3ccc(C(=O)NCc4cccc(C(N)=O)c4)cc32)C1,binding,competition with immobilised ligand,1 µM,100%
CN(C)C(=O)Cn1cc(-c2nc([C@@](C)(c3ccc(-c4cnc(N)nc4)cc3)C3CC3)no2)cn1,binding,competition with immobilised ligand,1 µM,100%
COc1cnc(Nc2cccc(S(N)(=O)=O)c2)nc1N1CCN(c2ccccc2)CC1,binding,competition with immobilised ligand,1 µM,72%
CN(C)c1ncc(F)c(-c2cnn3ncccc23)n1,binding,,1 µM,89%
